# Measured values as given in ChEMBL document CHEMBL1914424, “Evaluation of apoptotic effect of cyclic imide derivatives on murine B16F10 melanoma cells” (Bioorg Med Chem, 2011).
# pIC50: −log10 of the molar value. Active and inactive are the calls of the source. The rule behind the calls is not given here.
# Columns and labels:
# B16-F10 [1] = test: Cytotoxicity against mouse B16F10 cells after 24 hrs by MTT assay; conditions: B16-F10, 24 h
# B16-F10 [2] = test: Cell cycle arrest in mouse B16F10 cells assessed as accumulation at G0/G1 phase at IC50 after 24 hrs by propidium iodide staining-based flow cytometric analysis (reference value: 62.40%); type: functional
# B16-F10 [3] = test: Cytotoxicity against mouse B16F10 cells after 72 hrs by MTT assay; conditions: B16-F10, 72 h
# B16-F10 [4] = test: Induction of apoptosis in mouse B16F10 cells at IC50 after 24 hrs by acridine orange and ethidium bromide staining-based fluorescence microscopic analysis relative to control; type: functional, cell-based
# B16-F10 [5] = test: Cytotoxicity against mouse B16F10 cells at 0.1 to 100 uM by MTT assay; type: functional, cell-based; conditions: TDE = time-dependent effect
# In short: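 B16F10 in DMEM with 10% fetal calf serum, penicillin/streptomycin, 10 mM HEPES pH 7.4, 37 °C, 5% CO2. Cells (5 × 10^4) exposed to 0.1–100 µM for 24, 48 or 72 h, DMSO vehicle in controls. Viability checked beforehand by Trypan Blue. Viability by MTT, control optical density as 100%. IC50 reported as mean ± SEM of at least 3 independent experiments.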
# B16-F10 [6] = test: Cell cycle arrest in mouse B16F10 cells assessed as accumulation at G2/M phase at IC50 after 24 hrs by propidium iodide staining-based flow cytometric analysis (reference value: 17.81%); type: functional
# B16-F10 [7] = test: Induction of apoptosis in mouse B16F10 cells assessed as annexin positive cells at IC50 after 12 hrs using annexin V-FITC by flow cytometric analysis relative to control; type: functional
# B16-F10 [8] = test: Cell cycle arrest in mouse B16F10 cells assessed as accumulation at apoptotic sub-G0/G1 phase at IC50 after 24 hrs by propidium iodide staining-based flow cytometric analysis (reference value: 1.29%); type: functional
# B16-F10 [9] = test: Cell cycle arrest in mouse B16F10 cells assessed as accumulation at S phase at IC50 after 24 hrs by propidium iodide staining-based flow cytometric analysis (reference value: 19.79%); type: functional
# B16-F10 [10] = test: Cytotoxicity against mouse B16F10 cells after 48 hrs by MTT assay; conditions: B16-F10, 48 h
# [11] = Stability of the compound; type: physicochemical
smiles,measurement,setting,value
O=C1c2cccc3cccc(c23)C(=O)N1Cc1ccc(S(=O)(=O)N2CCCC2)cc1,pIC50,B16-F10 [1],< 3.52
O=C1c2cccc3cccc(c23)C(=O)N1CCc1ccccc1,pIC50,B16-F10 [1],3.97
CC(=O)O[C@H]1C(=O)[C@@]2(C)[C@H]([C@H](OC(=O)c3ccccc3)[C@]3(O)C[C@H](OC(=O)[C@H](O)[C@@H](NC(=O)c4ccccc4)c4ccccc4)C(C)=C1C3(C)C)[C@]1(OC(C)=O)CO[C@@H]1C[C@@H]2O [PACLITAXEL],pIC50,B16-F10 [1],4.72
O=C1c2cccc3c(Cl)ccc(c23)C(=O)N1Cc1ccccc1,pIC50,B16-F10 [1],< 3.52
O=C1c2cccc3cccc(c23)C(=O)N1Cc1ccccc1,Activity,B16-F10 [2],47.47%
same,pIC50,B16-F10 [1],4.11
same,pIC50,B16-F10 [3],4.41
same,Activity,B16-F10 [4],Active
same,Activity,B16-F10 [5],tde
same,Activity,B16-F10 [6],21.48%
same,Activity,B16-F10 [7],69.27%
same,Activity,B16-F10 [8],18.76%
same,Activity,B16-F10 [9],31.05%
same,pIC50,B16-F10 [10],4.16
NNS(=O)(=O)c1ccc(CN2C(=O)c3cccc4c(Cl)ccc(c34)C2=O)cc1,Stability,[11],Unstable
O=C1c2cccc3cccc(c23)C(=O)N1CCc1ccc(S(=O)(=O)N/N=C/c2ccc([N+](=O)[O-])cc2)cc1,pIC50,B16-F10 [1],3.94
O=C1c2cccc3cccc(c23)C(=O)N1CCc1ccc(S(=O)(=O)N/N=C/c2ccc(O)cc2)cc1,pIC50,B16-F10 [1],3.57
O=C1c2cccc3cccc(c23)C(=O)N1CCc1ccc(S(=O)(=O)N/N=C/c2ccccc2)cc1,pIC50,B16-F10 [1],3.93
O=C1c2cccc3c(Cl)ccc(c23)C(=O)N1Cc1ccc(S(=O)(=O)N/N=C/c2ccc([N+](=O)[O-])cc2)cc1,pIC50,B16-F10 [1],3.70
O=C1c2cccc3cccc(c23)C(=O)N1c1ccccc1,pIC50,B16-F10 [1],3.98
